A selection: hits, their analogues and other compounds. The true share with any hit is near 2%.
Casp6 inh – blocks human caspase-6 cleavage activity; P55212; inhibition, % at 12.5 µM; purified caspase-6, Z-VEID-R110 cleavage fluorescence; AID 686996; 0.53% of 350,000 active;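 active means mean inhibition across replicates at least about 35%, with every replicate also reaching that limit, limit read from the data; inconclusive means only one of the two criteria met; inactive means neither criterion met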;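 further: 0% = median of neutral control wells and 100% = no fluorescence left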
Target sequence (P55212 24-179 limits assumed): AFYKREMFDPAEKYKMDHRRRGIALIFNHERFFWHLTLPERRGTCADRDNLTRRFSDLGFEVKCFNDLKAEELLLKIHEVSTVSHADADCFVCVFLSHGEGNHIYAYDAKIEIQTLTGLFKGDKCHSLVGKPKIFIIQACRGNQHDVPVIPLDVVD
Target sequence (P55212 194-293 limits assumed): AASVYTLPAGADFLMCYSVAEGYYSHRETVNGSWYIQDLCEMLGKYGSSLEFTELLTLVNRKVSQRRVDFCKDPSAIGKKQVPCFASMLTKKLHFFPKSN
DENV2 CPE rescue – inhibitors of DENV2 cytopathic effect | DENV2-infected cells, cytopathic effect rescue, plate reader | CPE inhibition, % at 9.99 µM | 1.7% of 350,000 active | AID 651640; in the data active means CPE inhibition above about 20%, passing the limit was not always enough; inconclusive means no clear call, values can overlap the other calls; tested in BHK-21 cells;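 further: 0% = median of neutral control wells and 100% = median of positive control wells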
XiGFP reactiv – activators of X-chromosome reactivation in mouse fibroblasts. XiGFP mouse fibroblasts, % GFP-positive cells imaging, 3 d; cells co-treated with 5-aza-dC sensitizer; scaled so ellipticine positive control = 100%. activation, % at 7.58 µM. 0.055% of 360,000 active;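 active means mean normalized replicate activation at least 10% and every replicate at or above 10%; inconclusive means only one of the two criteria met; inactive means mean below 10% and not all replicates reach 10%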;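 further: 0% = median of on-plate neutral control wells and 100% = ellipticine 6 µM median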
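Assay system: SV40-immortalized XiGFP fibroblast cells, line 68-5-11; buffer or medium: DMEM plus 5-aza-dC sensitizer; compound: one concentration, pinned; timing: compounds 3 days, fix/stain 15 min at room temperature; benchmarks: positive control ellipticine, 6 µM final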
CaV13 FRET inh – Disruptors of the CACNA1D IQ motif to Ca2+-dependent inactivation inhibitor domain association, primary screening, Förster resonance energy transfer in intact living …; HEK cells, CFP/YFP FRET ICDI-IQ, plate reader, 10 min; percent FRET-ratio fall versus neutral wells; inhibition, % at 12.3 µM; 0.098% of 340,000 active; AID 743397;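 active means mean replicate inhibition of at least 30% and at least 1% of replicates passing that level; inconclusive means only one of the two criteria is met; inactive means neither criterion is met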;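 further: 0% = median of the neutral control wells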
FN deposit inh – fibronectin deposition inhibition; AH1F fibroblasts, Alexa488-fibronectin deposition fluorescence, overnight; inhibition, % at 12.6 µM; 0.086% of 350,000 active; AID 743247;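 active means mean inhibition across replicates of 30% or more, regardless of how many single replicates reach that level; inconclusive means mean under 30% yet at least half of replicates reach 30%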;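 further: positive control wells lacked labelled fibronectin entirely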
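Test system: AH1F fibroblast monolayer depositing Alexa488-labelled fibronectin into matrix. Input: 10000 cells per well. Technique: fluorescence, ex 485 nm, em 525 nm. Buffer or medium: DMEM plus 2% serum, read in PBS. Timing: 1 h cell adhesion before compound, then overnight fibronectin incubation. Compound: single dose, pinned. Read-out basis: inhibition from reduced deposited-fibronectin fluorescence.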
Starred values were filed as active, the others as inactive; ! = not confirmed by another sample.

For C[C@@H]1CN([C@@H](C)CO)C(=O)c2cc(NC(=O)CCCN(C)C)ccc2O[C@@H](C)CCCCO[C@@H]1CN(C)C(=O)Cc1ccccc1 the results were Casp6 inh -18.9, DENV2 CPE rescue 63.8* and XiGFP reactiv 0.1.
For C[C@@H]1CN([C@@H](C)CO)C(=O)c2cccc(NC(=O)Nc3ccc(F)cc3)c2O[C@@H]1CN(C)Cc1ccc(Oc2ccccc2)cc1 the results were Casp6 inh -2.6, DENV2 CPE rescue 55.4*!, XiGFP reactiv 0.0, CaV13 FRET inh -4.0 and FN deposit inh -28.0.
O=C(c1ccccc1)N1CC[C@@H]2[C@@H](CO)Nc3ccc(-c4ccccc4F)cc3[C@@H]21 was read as Casp6 inh -0.5, DENV2 CPE rescue 33.1*, XiGFP reactiv 0.0 and FN deposit inh 10.5.
Screening Cc1noc(C)c1S(=O)(=O)N(C)C[C@@H]1OCCCC[C@@H](C)Oc2ccc(NC(=O)Nc3ccc(F)cc3)cc2C(=O)N([C@@H](C)CO)C[C@@H]1C returned Casp6 inh -1.6, DENV2 CPE rescue 45.7*, XiGFP reactiv -0.2 and FN deposit inh 1.9.
For Cc1nn(C)cc1NC(=O)C[C@H]1CC[C@@H]2[C@@H](COc3ccc(NC(=O)C4CCC4)cc3C(=O)N2C)O1 the results were XiGFP reactiv 0.1 and FN deposit inh -17.1.
`NCC[C@H]1CC[C@H](NC(=O)Nc2ccc(F)cc2)[C@H](CO)O1` gave Casp6 inh 0.2, DENV2 CPE rescue 2.5, XiGFP reactiv 0.3 and FN deposit inh -3.3.
`COc1ccc2c3c([nH]c2c1)[C@@H](CO)N(Cc1nccs1)CC31CN(C(=O)C2CCCC2)C1` gave Casp6 inh 1.4, DENV2 CPE rescue 28.6* and XiGFP reactiv 0.3.
`C[C@H](CO)N1C[C@H](C)[C@H](CN(C)S(=O)(=O)c2cccs2)Oc2c(NC(=O)CCCCCC(=O)Nc3ccccc3N)cccc2C1=O` gave Casp6 inh -3.5, DENV2 CPE rescue 22.3*, XiGFP reactiv 0.3 and FN deposit inh 9.8.
CC(C)NC(=O)N(C)C[C@H]1OCCCC[C@H](C)Oc2ccc(NS(=O)(=O)c3cn(C)cn3)cc2C(=O)N([C@H](C)CO)C[C@@H]1C was read as Casp6 inh 3.6, DENV2 CPE rescue -4.5, XiGFP reactiv 0.2 and FN deposit inh 0.8.
For O=C(Nc1nnc(-c2ccco2)o1)c1ccc(S(=O)(=O)N2CCCC2)cc1 the results were Casp6 inh -0.4, DENV2 CPE rescue 4.9, XiGFP reactiv 0.0, CaV13 FRET inh -3.7 and FN deposit inh 4.1.
For CC(C)CC#Cc1cnc2c(c1)C(=O)N([C@H](C)CO)C[C@@H](C)[C@H](CN(C)Cc1ccccn1)O2 the results were Casp6 inh 1.9, DENV2 CPE rescue 11.2, XiGFP reactiv -1.2 and FN deposit inh -17.4.
`O=C(Nc1nc2ccsc2c(=O)s1)c1ccco1` gave Casp6 inh 36.5*, DENV2 CPE rescue -2.4, XiGFP reactiv 0.0, CaV13 FRET inh -19.3 and FN deposit inh 0.6.
`CO[C@@H]1CN(C)C(=O)c2ccc(NC(=O)c3cccc(F)c3)cc2OC[C@@H](C)NC[C@H]1C` gave Casp6 inh 4.3, DENV2 CPE rescue 30.7*, XiGFP reactiv 0.4 and FN deposit inh 4.8.
O=C(N[C@@H]1CC[C@H](CC(=O)N2CCOCC2)O[C@H]1CO)c1ccccn1 was read as Casp6 inh 1.3, DENV2 CPE rescue 2.3 and XiGFP reactiv -0.2.
Screening COc1ccc(-n2c(NNC(C)=O)nc3sc4c(c3c2=O)CCCC4)cc1 returned Casp6 inh 68.5*, DENV2 CPE rescue 2.3, XiGFP reactiv 0.1, CaV13 FRET inh -4.2 and FN deposit inh 0.3.
Screening C=CC[C@@H](CC(=O)N[C@H](CO)Cc1ccccc1)C(=O)N[C@@H](COC(=O)[C@H](CC=C)CC(=O)OC(C)(C)C)Cc1ccccc1 returned Casp6 inh -0.2, DENV2 CPE rescue 78.9*, XiGFP reactiv -0.7, CaV13 FRET inh -4.5 and FN deposit inh -5.6.
For O=C1c2cccc3cccc(c23)C(=O)N1Cc1cccnc1 the results were Casp6 inh -1.9, DENV2 CPE rescue 1.0, XiGFP reactiv 0.0, CaV13 FRET inh -4.4 and FN deposit inh 1.3.
For COc1cccc(-c2cnc3c(c2)C(=O)N([C@@H](C)CO)C[C@@H](C)[C@H](CN(C)Cc2ccccc2)O3)c1 the results were Casp6 inh 1.6, DENV2 CPE rescue 24.9 and XiGFP reactiv -1.2.

Assay outcomes (PubChem BioAssay)
